Test results reported in ChEMBL document CHEMBL1151705, “Novel azalides derived from 16-membered macrolides. Part II: Isolation of the linear 9-formylcarboxylic acid and its sequential macrocyclization with an amino alcohol or an azidoamine” (2008).
In brackets after ≈: the same amount, converted by molar mass.

Assays:
Format in all cases: functional
Streptococcus pneumoniae [1] = assay: Antimicrobial activity against Streptococcus pneumoniae 8 expressing inducible ermB after 20 hrs by agar dilution method
In short: (§1)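 Streptococci, H. influenzae and M. catarrhalis were precultured on blood agar plates. Suspensions of about 10⁶ CFU/ml were inoculated onto sensitivity disk agar supplemented with 5% horse blood and incubated at 37 °C for 20 h. MIC was read as the lowest drug concentration with no visible growth.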

Streptococcus pneumoniae [2] = assay: Antimicrobial activity against Streptococcus pneumoniae 9 expressing mefA after 20 hrs by agar dilution method; in short: as §1
Streptococcus pneumoniae [3] = assay: Antimicrobial activity against Streptococcus pneumoniae 10 expressing mefA after 20 hrs by agar dilution method; conditions: Streptococcus pneumoniae, 20 h; read-out: MIC; in short: as §1
Streptococcus pyogenes [4] = assay: Antimicrobial activity against drug-susceptible Streptococcus pyogenes 1 after 20 hrs by agar dilution method; conditions: Streptococcus pyogenes, 20 h; read-out: MIC; in short: as §1
Streptococcus pyogenes [5] = assay: Antimicrobial activity against Streptococcus pyogenes 2 constitutively expressing ermB after 20 hrs by agar dilution method; in short: as §1
Streptococcus pyogenes [6] = assay: Antimicrobial activity against Streptococcus pyogenes 3 expressing mefA after 20 hrs by agar dilution method; in short: as §1
Moraxella catarrhalis [7] = assay: Antimicrobial activity against drug-susceptible Moraxella catarrhalis 1 after 20 hrs by agar dilution method; in short: as §1
Moraxella catarrhalis [8] = assay: Antimicrobial activity against drug-susceptible Moraxella catarrhalis 2 after 20 hrs by agar dilution method; conditions: Moraxella catarrhalis, 20 h; read-out: MIC; in short: as §1
Haemophilus influenzae [9] = assay: Antimicrobial activity against drug-susceptible Haemophilus influenzae 1 after 20 hrs by agar dilution method; conditions: Haemophilus influenzae, 20 h; read-out: MIC; in short: as §1
Haemophilus influenzae [10] = assay: Antimicrobial activity against drug-susceptible Haemophilus influenzae 2 after 20 hrs by agar dilution method; conditions: Haemophilus influenzae, 20 h; read-out: MIC; in short: as §1
Haemophilus influenzae [11] = assay: Antimicrobial activity against drug-susceptible Haemophilus influenzae 3 after 20 hrs by agar dilution method; conditions: Haemophilus influenzae, 20 h; read-out: MIC; in short: as §1
Haemophilus influenzae [12] = assay: Antimicrobial activity against drug-susceptible Haemophilus influenzae 4 after 20 hrs by agar dilution method; conditions: Haemophilus influenzae, 20 h; read-out: MIC; in short: as §1
Staphylococcus aureus [13] = assay: Antimicrobial activity against drug-susceptible Staphylococcus aureus 209P JC-1 after 20 hrs by agar dilution method; conditions: Staphylococcus aureus, 209P, 20 h; read-out: MIC
In short: (§2)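 Agar dilution MIC. S. aureus seed culture was grown in sensitivity test broth. Cell suspension (about 10⁶ CFU/ml) was inoculated onto sensitivity disk agar with 5% horse blood and incubated at 37 °C for 20 h. MIC was the lowest drug concentration that prevented visible growth.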

Staphylococcus aureus [14] = assay: Antimicrobial activity against drug-susceptible Staphylococcus aureus 2 after 20 hrs by agar dilution method; conditions: Staphylococcus aureus, 20 h; read-out: MIC; in short: as §2
Staphylococcus aureus [15] = assay: Antimicrobial activity against drug-susceptible Staphylococcus aureus 3 after 20 hrs by agar dilution method; conditions: Staphylococcus aureus, 20 h; read-out: MIC; in short: as §2
Staphylococcus aureus [16] = assay: Antimicrobial activity against Staphylococcus aureus 4 constitutively expressing ermA after 20 hrs by agar dilution method; in short: as §2
Staphylococcus aureus [17] = assay: Antimicrobial activity against Staphylococcus aureus 5 expressing inducible ermB after 20 hrs by agar dilution method; conditions: Staphylococcus aureus, 20 h; read-out: MIC; in short: as §2
Streptococcus pneumoniae [18] = assay: Antimicrobial activity against drug-susceptible Streptococcus pneumoniae DP1 Type1 after 20 hrs by agar dilution method; in short: as §1
Streptococcus pneumoniae [19] = assay: Antimicrobial activity against drug-susceptible Streptococcus pneumoniae 2 after 20 hrs by agar dilution method; conditions: Streptococcus pneumoniae, 20 h; read-out: MIC; in short: as §1
Streptococcus pneumoniae [20] = assay: Antimicrobial activity against drug-susceptible Streptococcus pneumoniae 3 after 20 hrs by agar dilution method; conditions: Streptococcus pneumoniae, 20 h; read-out: MIC; in short: as §1
Streptococcus pneumoniae [21] = assay: Antimicrobial activity against Streptococcus pneumoniae 4 constitutively expressing ermB after 20 hrs by agar dilution method; conditions: Streptococcus pneumoniae, 20 h; read-out: MIC; in short: as §1
Streptococcus pneumoniae [22] = assay: Antimicrobial activity against Streptococcus pneumoniae 5 constitutively expressing ermB/mefA after 20 hrs by agar dilution method; conditions: Streptococcus pneumoniae, 20 h; read-out: MIC; in short: as §1
Streptococcus pneumoniae [23] = assay: Antimicrobial activity against Streptococcus pneumoniae 6 constitutively expressing ermB after 20 hrs by agar dilution method; conditions: Streptococcus pneumoniae, 20 h; read-out: MIC; in short: as §1
Streptococcus pneumoniae [24] = assay: Antimicrobial activity against Streptococcus pneumoniae 7 expressing inducible ermB after 20 hrs by agar dilution method; in short: as §1
Staphylococcus aureus [25] = assay: Antimicrobial activity against Staphylococcus aureus 6 expressing inducible ermB after 20 hrs by agar dilution method; in short: as §2
[26] = Streptococcus pneumoniae, 20 h, read-out: MIC
[27] = Streptococcus pyogenes, 20 h, read-out: MIC
[28] = Moraxella catarrhalis, 20 h, read-out: MIC

CCOC(=O)[C@H]1[C@H](C)O[C@@H](O[C@H]2[C@H](N(C)C)[C@@H](O)[C@H](O[C@H]3[C@@H](CC=O)C[C@@H](C)[C@@H](O)CN(C)CCC[C@H](C/C=C/c4ccc5ccccc5c4)OC(=O)C[C@@H](OC(=O)CC)[C@@H]3OC)O[C@@H]2C)C[C@@]1(C)O
MIC (Streptococcus pneumoniae [1]; [26]): 8 µg/mL (≈ 8.12 µM)
MIC (Streptococcus pneumoniae [2]; [26]): 0.13 µg/mL (≈ 0.132 µM)
MIC (Streptococcus pneumoniae [3]): 0.13 µg/mL (≈ 0.132 µM)
MIC (Streptococcus pyogenes [4]): 0.25 µg/mL (≈ 0.254 µM)
MIC (Streptococcus pyogenes [5]): 32 µg/mL (≈ 32.5 µM)
MIC (Streptococcus pyogenes [6]; [27]): 1 µg/mL (≈ 1.01 µM)
MIC (Moraxella catarrhalis [7]; [28]): 2 µg/mL (≈ 2.03 µM)
MIC (Moraxella catarrhalis [8]): 2 µg/mL (≈ 2.03 µM)
MIC (Haemophilus influenzae [9]): 32 µg/mL (≈ 32.5 µM)
MIC (Haemophilus influenzae [10]): 8 µg/mL (≈ 8.12 µM)
MIC (Haemophilus influenzae [11]): 16 µg/mL (≈ 16.2 µM)
MIC (Haemophilus influenzae [12]): 16 µg/mL (≈ 16.2 µM)
MIC (Staphylococcus aureus [13]): 0.5 µg/mL (≈ 0.507 µM)
MIC (Staphylococcus aureus [14]): 2 µg/mL (≈ 2.03 µM)
MIC (Staphylococcus aureus [15]): 0.5 µg/mL (≈ 0.507 µM)
MIC (Staphylococcus aureus [16]): 64 µg/mL (≈ 65 µM)
MIC (Staphylococcus aureus [17]): 0.5 µg/mL (≈ 0.507 µM)
MIC (Streptococcus pneumoniae [18]; [26]): 0.06 µg/mL (≈ 0.0609 µM)
MIC (Streptococcus pneumoniae [19]): 0.06 µg/mL (≈ 0.0609 µM)
MIC (Streptococcus pneumoniae [20]): 0.13 µg/mL (≈ 0.132 µM)
MIC (Streptococcus pneumoniae [21]): 32 µg/mL (≈ 32.5 µM)
MIC (Streptococcus pneumoniae [22]): 32 µg/mL (≈ 32.5 µM)
MIC (Streptococcus pneumoniae [23]): 32 µg/mL (≈ 32.5 µM)
MIC (Streptococcus pneumoniae [24]; [26]): 8 µg/mL (≈ 8.12 µM)
MIC (Staphylococcus aureus [25]): 1 µg/mL (≈ 1.01 µM)

CCOC(=O)[C@H]1[C@H](C)O[C@@H](O[C@H]2[C@H](N(C)C)[C@@H](O)[C@H](O[C@H]3[C@@H](CC=O)C[C@@H](C)[C@@H](O)CN(C)CCC(C/C=C/c4cnc5ccccc5c4)NC(=O)C[C@@H](OC(=O)CC)[C@@H]3OC)O[C@@H]2C)C[C@@]1(C)O (stereo in doubt; form 1)
MIC (Streptococcus pneumoniae [1]): 32 µg/mL (≈ 32.9 µM)
MIC (Streptococcus pneumoniae [2]): 0.13 µg/mL (≈ 0.134 µM)
MIC (Streptococcus pneumoniae [3]): 0.13 µg/mL (≈ 0.134 µM)
MIC (Streptococcus pyogenes [4]): 0.25 µg/mL (≈ 0.257 µM)
MIC (Streptococcus pyogenes [5]): > 128 µg/mL
MIC (Streptococcus pyogenes [6]): 1 µg/mL (≈ 1.03 µM)
MIC (Moraxella catarrhalis [7]): 2 µg/mL (≈ 2.06 µM)
MIC (Moraxella catarrhalis [8]): 2 µg/mL (≈ 2.06 µM)
MIC (Haemophilus influenzae [9]): 32 µg/mL (≈ 32.9 µM)
MIC (Haemophilus influenzae [10]): 2 µg/mL (≈ 2.06 µM)
MIC (Haemophilus influenzae [11]): 16 µg/mL (≈ 16.5 µM)
MIC (Haemophilus influenzae [12]): 16 µg/mL (≈ 16.5 µM)
MIC (Staphylococcus aureus [13]): 0.5 µg/mL (≈ 0.515 µM)
MIC (Staphylococcus aureus [14]): 1 µg/mL (≈ 1.03 µM)
MIC (Staphylococcus aureus [15]): 0.25 µg/mL (≈ 0.257 µM)
MIC (Staphylococcus aureus [16]): > 128 µg/mL
MIC (Staphylococcus aureus [17]): 0.5 µg/mL (≈ 0.515 µM)
MIC (Streptococcus pneumoniae [18]): 0.06 µg/mL (≈ 0.0618 µM)
MIC (Streptococcus pneumoniae [19]): 0.13 µg/mL (≈ 0.134 µM)
MIC (Streptococcus pneumoniae [20]): 0.13 µg/mL (≈ 0.134 µM)
MIC (Streptococcus pneumoniae [21]): > 128 µg/mL
MIC (Streptococcus pneumoniae [22]): > 128 µg/mL
MIC (Streptococcus pneumoniae [23]): > 128 µg/mL
MIC (Streptococcus pneumoniae [24]): 32 µg/mL (≈ 32.9 µM)
MIC (Staphylococcus aureus [25]): 1 µg/mL (≈ 1.03 µM)

CCOC(=O)[C@H]1[C@H](C)O[C@@H](O[C@H]2[C@H](N(C)C)[C@@H](O)[C@H](O[C@H]3[C@@H](CC=O)C[C@@H](C)[C@@H](O)CN(C)CCC[C@@H](CCCc4ccnc5ccccc45)OC(=O)C[C@@H](OC(=O)CC)[C@@H]3OC)O[C@@H]2C)C[C@@]1(C)O
MIC (Streptococcus pneumoniae [1]; [26]): 32 µg/mL (≈ 32.4 µM)
MIC (Streptococcus pneumoniae [2]; [26]): 0.06 µg/mL (≈ 0.0607 µM)
MIC (Streptococcus pneumoniae [3]): 0.06 µg/mL (≈ 0.0607 µM)
MIC (Streptococcus pyogenes [4]): 0.13 µg/mL (≈ 0.132 µM)
MIC (Streptococcus pyogenes [5]): > 128 µg/mL
MIC (Streptococcus pyogenes [6]; [27]): 0.5 µg/mL (≈ 0.506 µM)
MIC (Moraxella catarrhalis [7]; [28]): 2 µg/mL (≈ 2.02 µM)
MIC (Moraxella catarrhalis [8]): 2 µg/mL (≈ 2.02 µM)
MIC (Haemophilus influenzae [9]): 64 µg/mL (≈ 64.8 µM)
MIC (Haemophilus influenzae [10]): 4 µg/mL (≈ 4.05 µM)
MIC (Haemophilus influenzae [11]): 8 µg/mL (≈ 8.1 µM)
MIC (Haemophilus influenzae [12]): 8 µg/mL (≈ 8.1 µM)
MIC (Staphylococcus aureus [13]): 0.25 µg/mL (≈ 0.253 µM)
MIC (Staphylococcus aureus [14]): 0.5 µg/mL (≈ 0.506 µM)
MIC (Staphylococcus aureus [15]): 0.25 µg/mL (≈ 0.253 µM)
MIC (Staphylococcus aureus [16]): > 128 µg/mL
MIC (Staphylococcus aureus [17]): 0.25 µg/mL (≈ 0.253 µM)
MIC (Streptococcus pneumoniae [18]; [26]): 0.03 µg/mL (≈ 0.0304 µM)
MIC (Streptococcus pneumoniae [19]): 0.06 µg/mL (≈ 0.0607 µM)
MIC (Streptococcus pneumoniae [20]): 0.06 µg/mL (≈ 0.0607 µM)
MIC (Streptococcus pneumoniae [21]): > 128 µg/mL
MIC (Streptococcus pneumoniae [22]): > 128 µg/mL
MIC (Streptococcus pneumoniae [23]): > 128 µg/mL
MIC (Streptococcus pneumoniae [24]; [26]): 32 µg/mL (≈ 32.4 µM)
MIC (Staphylococcus aureus [25]): 0.5 µg/mL (≈ 0.506 µM)
